SR-BI uptake up – activators of SR-BI mediated DiI-HDL uptake, primary screen, ldlA[mSR-BI] CHO cells, DiI fluorescence | 3 h; 100 = double the neutral-control signal | activation, % at 12.5 µM | 320,000 compounds, 0.096% hits | AID 504775, 2011;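 active means mean replicate activation of at least 60% and every replicate at or above 60%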;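 further: 0% = median plate neutral-control signal and 100% = twice that signal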
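Test system: SR-BI-overexpressing, LDLR-lacking CHO cells; Medium: Ham's F12 with 0.5% BSA, HEPES 25 mM, pH 7.4; Schedule: 3 h, 37 °C; Technique: bottom-read fluorescence, 550/595 nm.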
SR-BI DiI inh – inhibitors of SR-BI mediated HDL lipid uptake, primary screen, ldlA[mSR-BI] cells, fluorescence, single point. inhibition, % at 12.5 µM. ldlA[mSR-BI] CHO cells, DiI-HDL uptake fluorescence, 3 h. Scavenger receptor class B member 1 (Mus musculus), Q61009. 320,000 compounds, 0.96% hits;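 active means mean replicate inhibition of at least 70% and a set share of replicates each scoring 70 or more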;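 further: 0% = median of neutral control wells and 100% = median of positive control wells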
Target sequence (Q61009 whole entry, looked up): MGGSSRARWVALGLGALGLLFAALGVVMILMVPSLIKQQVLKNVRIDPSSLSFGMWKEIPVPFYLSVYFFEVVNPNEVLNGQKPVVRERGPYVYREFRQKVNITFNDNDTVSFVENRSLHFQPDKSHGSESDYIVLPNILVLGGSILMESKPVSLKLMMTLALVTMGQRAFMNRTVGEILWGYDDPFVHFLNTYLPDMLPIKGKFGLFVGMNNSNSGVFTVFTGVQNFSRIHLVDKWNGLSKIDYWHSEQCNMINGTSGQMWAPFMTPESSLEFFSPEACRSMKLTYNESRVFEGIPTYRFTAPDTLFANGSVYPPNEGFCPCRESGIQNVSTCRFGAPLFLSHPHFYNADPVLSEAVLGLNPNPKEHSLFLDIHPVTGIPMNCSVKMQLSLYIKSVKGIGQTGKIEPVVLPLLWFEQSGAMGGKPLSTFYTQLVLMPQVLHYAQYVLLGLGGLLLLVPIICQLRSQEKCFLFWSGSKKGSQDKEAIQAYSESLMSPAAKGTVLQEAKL
Yeast superoxide – reduction of superoxide in aged yeast, primary screen, HTS; S. cerevisiae aged cells, superoxide DHE fluorescence; hits give low values; superoxide response (% of plate mean), % at 10 µM; 330,000 compounds, 0.18% hits; AID 2690, 2010;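 active means superoxide response under a set limit, about three screen SD below normal, cut at about 65% in these data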;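 further: yeast aged for seven days with compound at 30 °C before DHE staining; 100% = average MFI of all compound-treated wells on the plate with controls excluded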
Hep lipid drop – inhibitors of hepatocyte lipid droplet formation, primary screen, imaging, high-throughput imaging, BODIPY stain | 240,000 compounds, 0.4% hits | inhibition, % at 6.5 µM | AML12 mouse hepatocytes, oleate lipid droplets | AID 1656, 2009;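 active means lipid droplet intensity inhibited by at least 50%, with more than 500 cells counted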
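Assay system: AML12 hepatocytes (mouse); Probe or stimulus: oleic acid at 100 µM to induce lipid droplet formation; Dosing: compound at 6.5 µM only; Schedule: compound with oleate, overnight; Detection: fluorescence imaging, 20x objective, two fields per well; Measure: % inhibition of lipid droplet signal.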
AHR activator – AHR activators, primary screen, cell-based, luminescence, luciferase reporter, human; Aryl hydrocarbon receptor (Homo sapiens), P35869; AHR-responsive luciferase reporter cells; activation, % at 5 µM; 320,000 compounds, 2.5% hits; AID 2796, 2010; in the data active means activation above about 47%;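 further: 0% = vehicle wells and 100% = reference agonist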
SMARCA2 act – SMARCA2 (BRM) function activators, primary screen, cell-based, luminescence, high throughput. MG213 cells, MMTV-luciferase reporter, dexamethasone, overnight. activation, % at 9.1 µM. 370,000 compounds, 1% hits. AID 652017, 2013; in the data active means activation above about 7.8%;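 further: 0% = vehicle wells and 100% = reference activator wells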
SMARCA2 act conf – SMARCA2 (BRM) function activators, confirmation, cell-based, luminescence, triplicate; shares compounds with SMARCA2 act; MG213 cells, MMTV-luciferase with dexamethasone, overnight; MG213 cells expressing E1A, Rb sequestered; DMSO wells 0%, reference activator 100%; activation, % at 9.1 µM; 3,500 compounds, 30% hits; AID 652260, 2013;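 active means activation above its plate's cutoff, the mean activation of tested wells plus 3 SD, cut at about 7.9% in these data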
GAL4-VP16 Luc – GAL4-VP16 luciferase reporter activation, counter-screen for SMARCA2 (BRM) activator project, cell-based, pG5luc, luminescence, high throughput. 3,500 compounds, 41% hits. activation, % at 9.1 µM. HEK293 GAL4-VP16 pG5luc reporter; scaled: DMSO wells 0%, SAHA wells 100%. shares compounds with SMARCA2 act;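 active means activation above the solvent-only control well mean plus 3 SD, averaged across control plates, cut at about 5.2% in these data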
Numbers without * were called inactive; · = no result given; ! = not confirmed by another sample. Compounds with a hit are over-represented: about 4.3% of the library has one in this group of screens.

SMILES | SR-BI uptake up | SR-BI DiI inh | Yeast superoxide | Hep lipid drop | AHR activator | SMARCA2 act | SMARCA2 act conf | GAL4-VP16 Luc
O=[N+]([O-])c1ccc(Nc2nc(NCCO)nc(N3CCCC3)n2)cc1 | -46.8 | 46.9 | 104.4 | -5.3 | 18.1 | 0.4 | · | ·
O=C(O)C1CCCN1S(=O)(=O)c1ccccc1 (stereo unspecified) | 10.0 | -10.0 | 97.4 | -3.6 | -0.4 | -3.5 | · | ·
COc1ccc(CN2CCC(CNC(=O)Nc3ccc(C)c(F)c3)CC2)cc1 | · | · | · | · | · | -1.0 | · | ·
O=C(COC(=O)CCS(=O)(=O)c1ccccc1)Nc1cc(S(=O)(=O)N2CCCCC2)ccc1Cl | 2.6 | -2.6 | 90.2 | · | 4.8 | 8.8* | 3.4 | 0.4
O=C(Nc1ncccn1)c1ccc([N+](=O)[O-])o1 | 9.2 | -9.2 | 96.1 | 16.1 | 6.3 | 14.7* | 10.0* | 0.8
CN1CCN(c2ccc(Nc3ccnc4cc(Cl)ccc34)cc2)CC1 | -12.4 | 12.4 | 95.5 | -8.1 | 4.2 | 16.2* | 28.3* | -0.1
O=C(CN1C(=O)NC2(CCc3ccccc32)C1=O)NCC(=O)Nc1ccc(F)cc1 (stereo unspecified) | · | -12.6 | 108.1 | · | 5.0 | 8.2* | -4.2 | 1.8
O=C1CC2(CCCC2)CC(=O)N1c1ccccc1 | 5.3 | -5.3 | 92.4 | -15.4 | -0.4 | -3.6 | · | ·
Cc1ccc(C(=O)Nc2cccnc2Cl)cc1Cl | -3.1 | 3.1 | 114.0 | -8.4 | 3.0 | 8.3* | 9.1* | 7.5*
Cn1c(N)c(C(=O)COC(=O)c2cc(S(=O)(=O)N3CCOCC3)ccc2F)c(=O)n(C)c1=O | -8.6 | 8.6 | 94.5 | · | 0.3 | 36.6* | 9.9* | 0.4
COC(=O)C[C@@H]1CC[C@H]2[C@@H](COc3ccc(NS(=O)(=O)c4ccccc4F)cc3C(=O)N2C)O1 | · | · | · | · | · | 0.3 | · | ·
Cc1cccc2nc(-c3ccco3)c(Nc3ccc4c(c3)OCCO4)n12 | · | · | 101.1 | 22.9 | 2.5 | 10.5* | -2.4 | -1.9
COc1cc(-c2cc(C(=O)Nc3ccc(S(N)(=O)=O)cc3)c3ccccc3n2)cc(OC)c1OC | · | · | 92.9 | 5.9 | 6.7 | -1.7 | · | ·
C[C@@H]1CCCCO[C@@H](CN(C)Cc2ccc(C(=O)O)cc2)[C@@H](C)CN([C@H](C)CO)C(=O)c2cc(NS(C)(=O)=O)ccc2O1 | · | · | · | · | · | -2.3 | · | ·
Oc1ccccc1-c1nnc(-c2ccc(C(F)(F)F)cc2)o1 | 11.5 | -11.5 | 110.7 | · | 52.0* | 9.9* | 4.0 | 6.9*
CN(c1cccc(NC(=O)COc2ccc(Cl)cc2Cl)c1)S(C)(=O)=O | 3.0 | -3.0 | 94.3 | -3.7 | 0.4 | 9.4* | 0.3 | 9.1*
CC1=CC(C)=Nc2ccc(C)cc2N1 | 23.9 | -23.9 | 104.8 | -1.4 | 6.7 | 8.8*! | 6.8 | 11.2*
Cc1ccc(-c2cc(C#N)c3n(c2=O)CCC3)cc1 | · | · | · | · | · | -1.4 | · | ·
COc1ccc(-c2cc(=O)c3cc(OC)ccc3o2)cc1 | 21.9 | -21.9 | 134.9 | 0.3 | 0.8 | 9.8* | 5.6 | 7.0*
Cn1ncc2c(Nc3ccc(O)cc3)nc(Cl)nc21 | -9.2 | 9.2 | 99.3 | 17.8 | 2.3 | 17.8* | 5.0 | 1.7
CCOC(=O)[C@@]12CCCC=C1N(CCc1ccc(Cl)cc1)C(=O)[C@H]2CC(=O)NCC12CC3CC(CC(C3)C1)C2 | · | · | · | · | · | -4.6 | · | ·
COC(=O)[C@]12C[C@H](CC(=O)N3CCN(C(=O)C4CC4)CC3)C(=O)N(Cc3ccc(Cl)cc3Cl)C1=C[C@H](C(C)C)O[C@@H]2C1CC1 | · | · | · | · | · | -1.7 | · | ·
CC(=O)N1CCc2cc(S(=O)(=O)NCCC(=O)NCc3ccc(Cl)cc3)ccc21 | · | · | · | · | · | -5.6 | · | ·
CC(/C=N/NC(=O)c1cccs1)=C\c1ccco1 | -1.3 | 1.3 | 108.7 | -17.9 | 3.4 | 9.2* | 9.3* | 11.6*
Cc1cc(C)nc(NC(=O)/C=C/c2cccs2)c1 | -42.5 | 42.5 | 91.5 | · | -0.3 | 8.8* | 5.6 | 9.9*

Assay outcomes from PubChem BioAssay.
